Assay outcomes: PubChem, Johns Hopkins Ion Channel Center
KCNQ1 act: human KCNQ1 channel potentiation or activation. P51787. B-score at 10 µM. CHO-K1 KCNQ1, thallium flux FluxOR fluorescence; active compounds read high. hit rate 0.35% among 310,000;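 active = fluorescence ratio B-score, a plate-corrected score, at least three library SD, with initial intensity B-score within 5 SD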
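Schedule – 37 °C overnight plating, 90-min dark dye load, 20-min compound pretreatment · System – stable KCNQ1 CHO-K1 line · Probe or stimulus – thallium- and potassium-containing depolarizing buffer · Measured by – kinetic FluxOR fluorescence, 10 s baseline plus 110 s post-stimulus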
Kir21 inh: blocks the mouse Kir2.1 inward-rectifier potassium channel | hit rate 0.85% among 310,000 | P35561 | B-score at 10 µM | HEK293-Kir2.1, FluxOR thallium flux fluorescence; active compounds read low;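 active = fluorescence ratio B-score at or below minus 3 SD of library scores, with starting-brightness B-score within 2 SD, cut at about -4.2 in these data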;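 also: channel flux triggered by added potassium and thallium sulfate stimulus; B-score of peak minus minimum fluorescence over baseline after thallium stimulus; more negative B-score means stronger Kir2.1 block with less thallium influx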
KCNK9 inh: human KCNK9 channel inhibition; hit rate 1.2% among 310,000; HEK293 KCNK9, FluxOR thallium flux fluorescence; active compounds read low; B-score at 10 µM; AID 488922;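 active = ratio B-score over 3 SD below the library mean, with starting fluorescence within 5 SD of its mean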;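 also: negative B-score means less thallium flux so channel inhibition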
Target sequence (Q9NPC2 whole entry, looked up): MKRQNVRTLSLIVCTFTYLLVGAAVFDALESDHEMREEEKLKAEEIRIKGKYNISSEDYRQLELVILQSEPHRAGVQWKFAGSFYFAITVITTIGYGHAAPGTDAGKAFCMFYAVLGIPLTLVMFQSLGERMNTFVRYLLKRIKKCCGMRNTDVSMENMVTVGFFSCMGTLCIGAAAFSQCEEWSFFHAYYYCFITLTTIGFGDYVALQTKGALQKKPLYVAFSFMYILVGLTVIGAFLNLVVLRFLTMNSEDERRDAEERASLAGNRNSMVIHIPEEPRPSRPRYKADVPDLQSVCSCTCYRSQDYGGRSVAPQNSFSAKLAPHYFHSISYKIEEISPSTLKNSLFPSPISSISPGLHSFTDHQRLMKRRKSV
hERG rescue: hERG (human) protection from proarrhythmic block; activation (rescue from dofetilide block), less the hit threshold, % at 10 µM; Q12809; CHO-hERG, FluxOR thallium flux, dofetilide IC70 present; hit rate 0.51% among 310,000; AID 1511;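 active = activation above the mean of controls blocked by dofetilide plus 5 SD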;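 also: thallium influx through hERG after potassium depolarization seen as dye fluorescence rise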
KCNK3 block: human KCNK3 channel inhibition, primary screen. O14649. hit rate 0.84% among 340,000. B-score at 10 µM. CHO-KCNK3 thallium flux, FluxOR fluorescence; active compounds read low;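 active = B-score under library mean minus 4 SD, starting fluorescence ratio at most library mean plus 5 SD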;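 also: more negative B-score means stronger inhibition of thallium flux through KCNK3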
KCNQ1 block: inhibitors of human KCNQ1 potassium channel. CHO-K1 KCNQ1, FluxOR thallium flux fluorescence; active compounds read high. AID 2642. hit rate 1.3% among 310,000. B-score at 10 µM;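 active = compounds whose thallium flux B-score, printed positive for inhibition, exceeds three library SD while starting fluorescence stays within three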;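 also: channel opened by potassium depolarization with thallium stimulus after 20 min compound exposure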
A number is an active result; . = inactive; / = not tested or not shown. Sampled rows, rich in hits. Any-hit rate of the full collection: about 3.7%.

SMILES	KCNQ1 act	Kir21 inh	KCNK9 inh	hERG rescue	KCNK3 block	KCNQ1 block
COc1ccc(CCNCc2ccc(OCc3ccccc3)cc2)cc1	.	-5.44	.	.	.	.
CC(C)CCNC(=O)C1CCC(=O)N1CCc1ccccc1 (stereo not drawn)	.	.	.	.	.	.
CC1=CC(C)(C)n2c(O)c(N=N)c3cc(C)cc1c32	.	-8.69	.	.	.	.
Cc1ccc(CN2C3=NCCCN3c3ccccc32)cc1	/	/	/	/	.	/
O=C1CCCCC1(c1ccccc1)c1ccccc1	/	/	/	/	.	/
CC(C)Oc1ccc(Cc2cnc(N)nc2N)cc1	.	.	.	.	.	.
O=C(CSc1nnc(-c2ccncc2)n1Cc1ccco1)N1c2ccccc2Sc2ccc(Cl)cc21	.	.	-6.6	.	.	.
CCC(C)n1cnc2c(c1=O)c1nc3ccccc3nc1n2Cc1ccc2c(c1)OCO2 (stereo not drawn)	.	.	-7.2	.	/	7
Cc1c(C)n(Cc2ccccc2)c2ccc(C(=O)OCCN(C)C)cc12	.	-9.48	.	.	.	.
CCCCC(CC)C(=O)Nc1ccc(Nc2ccccc2)cc1 (stereo not drawn)	.	.	-6.72	.	.	.
CC(=O)c1c(CSc2ccccc2)oc2ccc(O)c(CN(C)C)c12	.	-6.5	.	.	.	.
CC(C)=CCC/C(C)=C/CC/C(C)=C/COc1ccc2ccc(=O)oc2c1	/	/	/	/	.	/
Cc1nnc(NC(=O)CN2CCN(Cc3ccc(F)cc3Cl)CC2)s1	.	.	.	6.3	.	.
Cc1ccc(NC(=O)CSc2nnc(COc3ccccc3F)n2N)cc1S(=O)(=O)N1CCOCC1	/	/	/	/	.	/
O=C(NCc1cccnc1)c1ccc(COc2ccccc2Br)o1	.	.	.	.	.	.
Cc1ccc(CCNS(=O)(=O)c2ccc(C)cc2)cc1	.	.	.	.	.	.
CC(=O)Nc1ccc(SCC(=O)c2cc(C)n(Cc3cccs3)c2C)cc1	.	.	.	.	.	.
COc1ccc(CC(=O)Nc2nc(-c3cccnc3)cs2)cc1	.	.	.	.	.	.
CCC(=O)N1CCc2nc(-c3ccccc3)sc2C1	.	.	.	.	.	.
COC(=O)Cn1ncc(N2CC(C)OC(C)C2)c(Cl)c1=O (stereo not drawn)	.	.	.	.	.	.
CN(Cc1cnccn1)Cc1nc(Cc2ccccc2F)no1	.	.	.	27.9	.	.
O=C(NCCc1ccccc1)c1ccc2nc(N3CCOCC3)sc2c1	.	.	.	.	.	.
S=C(NCCC(c1ccccc1)c1ccccc1)Nc1cccc(Cl)c1	.	.	.	.	.	9
Cc1c(C#N)c(N)c(C(=O)c2ccccc2)n1Cc1ccccc1	.	-5.18	.	.	.	.
COc1ccccc1C(=O)NC(CCSC)C(=O)Nc1ccc(C)c(S(=O)(=O)N2CCOCC2)c1 (stereo not drawn)	/	/	/	/	.	/
SMILES	KCNQ1 act	Kir21 inh	KCNK9 inh	hERG rescue	KCNK3 block	KCNQ1 block
COc1ccc(Nc2nc(-c3cccs3)cs2)c(OC)c1	.	.	.	.	.	.
CN(C)CCCN(C(=O)c1sc2ccccc2c1Cl)c1nc2ccc(F)cc2s1	.	.	.	.	.	.
CN(C(=S)NC(=O)c1ccc(Cl)cc1)C1CCCCC1	12	.	.	.	.	.
O=C(CCCc1nc(-c2ccc(Cl)cc2)no1)NC1CCCC1	.	-4.3	.	.	.	.
CN(C)CCCOC(=O)c1sc2ccccc2c1Cl	.	-7.3	.	.	.	.
CC(C)(C)c1ccc(/C=N/NC(=O)CN2CCS(=O)(=O)CC2)cc1	.	.	.	.	.	.
CCOC(=O)[C@@H]1[C@H]2COc3ccccc3[C@H]2N2C(=O)N(c3ccc(C)cc3)C(=O)[C@]12C	.	.	-6.66	.	.	.
COc1ccccc1CNC(=O)CN(C)S(=O)(=O)c1ccc(F)cc1	.	.	.	.	.	.
O=C(Nc1ccc(Cl)c([N+](=O)[O-])c1)Nc1nc2ccccc2s1	.	.	.	.	/	9
COc1ccc(C)cc1NC(=O)C(OC(=O)CNC(=O)c1cc(C)cc(C)c1)c1ccccc1 (stereo not drawn)	.	.	-8	.	.	.
Cc1ncsc1C(=O)N1N=C2/C(=C/c3ccccc3)CCCC2C1c1ccccc1 (stereo not drawn)	.	.	-7.6	.	.	7
COc1cc([N+](=O)[O-])ccc1NC(=S)Nc1cc(C(=O)OC(C)C)cc(C(=O)OC(C)C)c1	.	.	.	.	.	6
CCn1cc(CN2CCC(C(=O)Nc3cccc(-c4cccc(OC)c4)c3)CC2)c(C)n1	.	.	.	.	.	.
O=C(Nc1ccc(Cl)cc1)N1CCCN(Cc2ccc(F)cc2)C1	.	-4.51	.	.	.	.
O=C(CSc1ncn[nH]1)Nc1ccccc1Sc1ccc(Cl)cc1	.	-4.7	.	.	.	.
O=C1/C(=C\c2cc(Br)cc(Br)c2O)SC(=S)N1Cc1ccccc1	.	.	.	.	.	.
CSC(=S)N/N=C/c1ccccc1	35	.	.	11	.	.
COc1ccc(N2CCN(S(=O)(=O)c3c(C)nc4scc(C)n4c3=O)CC2)cc1	.	.	.	.	.	.
CC1(C)Cc2c(c(N3CCOCC3)nc3snc(N)c23)CO1	.	.	-7	.	.	.
O=C(Nc1ccc(Br)cc1)c1cccc2c1C(=O)N(C1CCCCC1)C2	.	.	.	.	.	.
COc1ccc(OCC(=O)NNC(=O)c2ccccc2OCc2c(C)noc2C)cc1	.	.	-7.48	.	.	.
O=C(CSc1nnc(-c2cccnc2)n1Cc1ccco1)c1ccc(Br)cc1	.	-5.9	.	.	.	.
COc1ccc(NC(=O)CCNS(=O)(=O)c2ccc3[nH]c(=O)oc3c2)cc1Cl	.	.	.	.	.	.
CCOc1ccc(NC(=O)COC(=O)CNC(=O)c2ccc(-c3ccccc3)cc2)cc1	/	/	/	/	.	/
COc1ccc(/C=N/NC(=O)c2ccc(O)cc2)cc1CN1CCCc2ccccc21	.	.	-7.9	.	.	.
SMILES	KCNQ1 act	Kir21 inh	KCNK9 inh	hERG rescue	KCNK3 block	KCNQ1 block
CC(Sc1ncn[nH]1)C(=O)c1c(N)n(C)c(=O)n(C)c1=O (stereo not drawn)	/	/	/	/	.	/
COc1ccc(Cn2c(=O)oc3ccc(C)cc32)cc1OC	.	-4.2	.	.	.	.
COc1ccccc1C(=O)NNC(=S)NC(=O)c1cccs1	10	.	.	.	.	.
COc1cc(CN(C)CCc2ccccc2)ccc1OCc1ccccc1	.	-7.62	.	.	.	.
S=C(Nc1ccccc1Cl)NC1CCN(Cc2ccccc2)CC1	.	-6.74	.	.	.	.
CCOC(=O)C(C)On1c(-c2ccc(Cl)cc2)nc2ccc([N+](=O)[O-])cc21 (stereo not drawn)	.	.	.	.	.	9
C#CCn1cc(/C=N/Nc2nc3ccccc3[nH]2)c2ccccc21	.	-6.4	.	.	.	.
CCCCNC(=S)NC(=O)c1ccc(Cl)cc1Cl	.	.	.	.	.	.
